Screens: PubChem BioAssay, several laboratories
The list is not random: actives were taken first. Their share in the collection is about 2.5%.
UHRF1 MBD2 ctr – UHRF1 methylated DNA binding inhibitors, primary screen, counter-screen for MBD2 inhibitor project, biochemical, TR-FRET, human UHRF1, single concentration. E3 ubiquitin-protein ligase UHRF1 (Homo sapiens), Q96T88. UHRF1 binding to methylated oligo. inhibition, % at 4.4 µM. 370,000 compounds, 0.75% hits. AID 687016, 2013; in the data active = inhibition above about 21%;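 also: UHRF1 SRA domain binding a hemimethylated CpG hairpin DNA probe; 0% = median of test compound wells and 100% = reference inhibitor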
Target sequence (Q96T88 whole entry, looked up, the tested form may be a part): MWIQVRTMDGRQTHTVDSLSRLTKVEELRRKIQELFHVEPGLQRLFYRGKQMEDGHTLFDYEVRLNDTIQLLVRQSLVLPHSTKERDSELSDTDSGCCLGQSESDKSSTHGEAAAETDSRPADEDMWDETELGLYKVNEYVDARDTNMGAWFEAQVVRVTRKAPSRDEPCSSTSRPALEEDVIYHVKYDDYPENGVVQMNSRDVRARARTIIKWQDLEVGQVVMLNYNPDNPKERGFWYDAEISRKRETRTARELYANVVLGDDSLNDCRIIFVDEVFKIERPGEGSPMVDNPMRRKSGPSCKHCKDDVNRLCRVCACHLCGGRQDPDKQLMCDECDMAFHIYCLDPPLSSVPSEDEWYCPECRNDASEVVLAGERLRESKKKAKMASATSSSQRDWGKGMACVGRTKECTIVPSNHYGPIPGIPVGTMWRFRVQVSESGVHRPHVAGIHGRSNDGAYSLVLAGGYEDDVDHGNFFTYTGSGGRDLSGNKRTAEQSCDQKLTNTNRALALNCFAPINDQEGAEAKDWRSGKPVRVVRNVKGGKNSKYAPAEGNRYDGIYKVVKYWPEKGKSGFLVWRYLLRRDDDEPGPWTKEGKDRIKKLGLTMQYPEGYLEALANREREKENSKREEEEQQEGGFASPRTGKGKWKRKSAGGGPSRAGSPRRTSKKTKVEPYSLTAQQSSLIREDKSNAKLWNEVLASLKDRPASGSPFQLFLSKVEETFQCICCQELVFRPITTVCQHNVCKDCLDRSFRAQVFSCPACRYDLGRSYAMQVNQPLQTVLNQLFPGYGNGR
DSG3 Ab inh – inhibitors of pemphigus antibody binding to DSG3, primary screen, biochemical, bead-based, flow cytometry, scFv-GFP; Desmoglein-3 (Homo sapiens), P32926; DSG3-coupled beads, scFv-anti-DSG3-GFP binding; stronger effect = lower value; binding (percent of control), % at 10 µM; 310,000 compounds, 0.48% hits; AID 588358, 2011;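 active = binding more than 3 SD below its plate's average and above zero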
MBD2 inh – inhibitors of MBD2 binding to methylated DNA, primary screen, biochemical, TR-FRET, DNA-binding domain, human; inhibition, % at 4.4 µM; Methyl-CpG-binding domain protein 2 (Homo sapiens), Q9UBB5; MBD2 binding to methylated oligonucleotide; 370,000 compounds, 0.31% hits; in the data active = inhibition above about 13%
NS3 helicase inh – inhibitors of HCV NS3 helicase, primary screen, biochemical, Cy5 molecular beacon fluorescence; NS3 helicase DNA unwinding; inhibition, % at 10.9 µM; Hepatitis C virus NS3 helicase; 290,000 compounds, 0.56% hits; AID 1800, 2009;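 active = inhibition above the mean of all tested compounds plus 3 SD, set per campaign, cut at about 35% in these data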;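 also: 0% = DMSO wells and 100% = thioflavine S control wells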
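test system = hepatitis C virus NS3 helicase domain fragment enzyme | reagent = annealed dual-labelled DNA beacon duplex, ATP-started | times = 1 h at 25 °C | detection = Cy5 fluorescence, 0 and 60 min reads | read-out basis = percent inhibition from t60/t0 fluorescence ratio | control set = DMSO and thioflavine S | replication = one well per compound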
SUMO1 PPI mod – modulators of SUMO1 protein-protein interactions, primary screen, biochemical, uHTS; SUMO1 binding to a labelled peptide, TR-FRET, 1 h; inhibition, % at 20 µM; AID 602429, 2012; Small ubiquitin-related modifier 1 (Homo sapiens), P63165; 360,000 compounds, 0.33% hits; in the data active = inhibition above about 37%
DNMT1 block – human DNMT1 methyltransferase inhibitors, primary screen, biochemical, molecular beacon, fluorescence, HinP1I cleavage, uHTS | DNA (cytosine-5)-methyltransferase 1 (Homo sapiens), P26358 | 360,000 compounds, 0.83% hits | inhibition (reported as % activation of signal), % at 10 µM; in the data active = inhibition above about 50%
DNMT1 inh conf – DNMT1 methyltransferase inhibitor retest, confirmation, biochemical, molecular beacon, fluorescence, single concentration; shares compounds with DNMT1 block; DNMT1 molecular beacon HinP1I cleavage; inhibition, % at 10 µM; 2,300 compounds, 8% hits; AID 602385, 2012;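 active = average inhibition of at least 30% in the single-concentration confirmation test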
Beacon interf – beacon fluorescence artifact counter-screen; shares compounds with DNMT1 block; DNMT1 molecular beacon spectral interference counterscreen, fluorescence 485/520; activation (fluorescence interference), % at 10 µM; 2,300 compounds, 1% hits; AID 602387;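 active = activation of at least 30% at 10 µM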;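 also: DNMT1 catalytic domain with a HinP1I cleavage step and a FAM/dabcyl DNA beacon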
* = called active by the depositor; ? = inconclusive; · = no result shown; ! = not active in a repeat.

SMILES | UHRF1 MBD2 ctr | DSG3 Ab inh | MBD2 inh | NS3 helicase inh | SUMO1 PPI mod | DNMT1 block | DNMT1 inh conf | Beacon interf
O=C(/C=C/c1ccco1)N1CCN(S(=O)(=O)c2ccccc2)CC1 | 15 | 109 | 5 | · | 6 | 66* | 4 | 4
O=[N+]([O-])c1cccc(/C=C/c2nc(C=Nc3ccc4ccccc4c3)c(O)o2)c1 | -2 | 101 | -2 | 3 | 0 | 53* | 0 | -4
CCc1cc2c3c(c(=O)oc2cc1OC)CCCC3 | 1 | 101 | -7 | -7 | -1 | -2 | · | ·
NS(=O)(=O)c1ccc(N/C=C\C(=O)c2ccc3ccccc3c2)cc1 | 22* | 107 | 9 | 12 | 3 | 88* | 2 | 3
COc1cccc(CN(C(=O)Cc2c[nH]c3ccccc23)C(C(=O)NC2CCCCC2)c2cccs2)c1 (stereo not drawn) | 2 | 104 | 3 | 0 | 1 | -10 | · | ·
COc1ccc2c(c1)CC(=O)NC=C2 | 0 | 115 | -1 | -1 | -3 | -6 | · | ·
CCOc1cc(NC(=O)c2ccco2)c(OCC)cc1NC(=O)COc1ccccc1C | 2 | 98 | 4 | 8 | -2 | 65* | 0 | -2
COc1ccccc1C(=O)NCCC(=O)NCCOc1ccc(C)cc1 | 4 | 98 | 8 | · | -12 | -5 | · | ·
O=C(CCN1C(=O)c2ccccc2C1=O)Nc1ccc(-c2nc3ccccc3o2)cc1 | -2 | ? | 1 | 5 | 1 | 42 | · | ·
CCOC(=O)c1c(C)nc(C)c(C(=O)OCC)c1-c1ccc(Br)cc1 | 5 | 98 | -1 | -4 | 0 | 13 | · | ·
S=C(NCCc1ccc(Cl)cc1)Nc1ccc(Cl)cc1Cl | 1 | 106 | 2 | 10 | -3 | 1 | · | ·
Cc1ccc(C(=O)Nc2cccc(C(F)(F)F)c2)cc1NC(=O)c1cnnc2ccccc12 | 9 | 112 | 3 | · | 3 | 55*! | 3 | -1
NC1=NC[C@@H](Cc2ccc(O)cc2)N1CCC12CC3CC(CC(C3)C1)C2 | 0 | 104 | 6 | · | 2 | 58* | 0 | -1
CN(C)c1ccc(NC(=O)Nc2csc3ccccc23)cc1 | -3 | 93 | 2 | 4 | 5 | -19 | · | ·
Cc1ccccc1CCN(CC(=O)NCc1ccc(F)cc1)C(=O)c1csnn1 | -1 | · | 3 | -9 | 6 | 2 | · | ·
Cn1c(-c2cccc(OCc3ccccc3)c2)nc2c1c(=O)[nH]c(=O)n2Cc1ccccc1 | 1 | 114 | -5 | 1 | -11 | 57* | 2 | -3
C/C=C(\C)C(=O)Nc1cccc(C2=NOC3(C2)C[C@H](C(N)=O)N(C(=O)c2cc([N+](=O)[O-])cc([N+](=O)[O-])c2)C3)c1 (stereo partly drawn) | -2 | 105 | -3 | · | -36 | -6 | · | ·
CCN1/C(=C\C=C2\C(=O)N(c3ccccc3)C(=S)N2C)Sc2ccccc21 | 2 | 90 | 3 | 18 | -20 | 55* | 2 | 0
O=C(CSc1nc2c(sc3ccccc32)c(=O)n1CCc1ccccc1)NCc1ccco1 | 7 | 99 | 3 | 7 | 0 | 65* | 3 | -4
Cc1cccc(C)c1OCC(=O)NNC(=O)CCNC(=O)c1ccco1 | -1 | 89 | 0 | · | 3 | 2 | · | ·
O=C(COc1ccc(Cl)cc1Cl)Nc1ccc(C(=O)Nc2ccccc2C(=O)O)cc1 | -4 | 92 | -2 | -15 | 41* | 84* | 18 | 5
N#Cc1c(/N=C/c2ccc(-c3ccc(C(=O)O)c(Cl)c3)o2)sc2c1CCCC2 | 0 | · | -1 | · | -6 | 9 | · | ·
Clc1ccc(C2=CC(c3ccco3)n3ncnc3N2)cc1 (stereo not drawn) | -13 | 115 | 0 | 6 | -18 | 23 | · | ·
Cc1ccccc1OCc1nnc(SCC(=O)Nc2ccc3nc(SCC(=O)Nc4ccccc4)sc3c2)n1C | 2 | 88 | 1 | -2 | 2 | 56* | 2 | -1
CCCCn1c(N)c(N(CCOC)C(=O)c2ccco2)c(=O)[nH]c1=O | -1 | 94 | -6 | · | 0 | 0 | · | ·
SMILES | UHRF1 MBD2 ctr | DSG3 Ab inh | MBD2 inh | NS3 helicase inh | SUMO1 PPI mod | DNMT1 block | DNMT1 inh conf | Beacon interf
COc1ccc(C(C(=O)NC2CCCC2)N(C(=O)c2snc(-c3ccc(F)cc3)c2N)c2ccccc2)cc1 (stereo not drawn) | -4 | 97 | -6 | 2 | 2 | 58* | 3 | 4
Cc1sc(NC(=O)c2sc3nc4c(C)cccc4cc3c2N)c(C#N)c1C | -3 | 94 | -5 | 28 | 6 | 88* | 9 | -1
Clc1ccc(CNc2ccc3nnc(-c4ccccc4)n3n2)cc1 | -1 | 100 | -4 | 0 | 3 | 66* | 0 | -2
O=C(N/N=C\C=C\c1ccco1)c1cc(-c2ccc3ccccc3c2)n[nH]1 | -3 | 95 | -2 | 18 | 16 | 68* | 5 | 30
N#C/C(=C(/O)CN1CCCCC1)c1nc(-c2ccc(Cl)cc2)cs1 | 3 | 103 | 4 | 9 | -5 | -5 | · | ·
Cc1ccc2nc(/C(C#N)=C\c3ccc(Oc4ccc([N+](=O)[O-])cn4)cc3)[nH]c2c1 | 16 | · | 3 | -1 | -13 | 54* | 6 | 3
CCOC(=O)c1ccc(CNS(=O)(=O)c2c(C)ccc3nsnc23)o1 | 1 | 103 | -5 | -2 | -21 | 69* | 4 | 4
COc1ccc2nc(N3CCCC3)[nH]c2c1 | 0 | 99 | 1 | 3 | -1 | 88* | 6 | 2
Cc1ccc(C)c(N2CN(CCC3=CCCCC3)CNC2=S)c1 | 1 | · | 2 | -4 | -2 | 0 | · | ·
O=S(=O)(NCCSc1ccc(Cl)cc1)c1ccc(F)cc1 | -2 | 103 | 4 | -14 | 0 | -6 | · | ·
Cc1cc(C)c(NC(=O)CNC(=O)COC(=O)CNC(=O)c2ccc(Cl)cc2Cl)c(C)c1 | -1 | 99 | -5 | · | 3 | 3 | · | ·
N#Cc1c(NC(=O)CSc2ccccn2)oc(-c2ccccc2)c1-c1ccccc1 | 0 | 109 | -2 | 10 | -2 | -6 | · | ·
O=C(CCNC(=O)c1ccc(Br)cc1)Nc1cccc(S(=O)(=O)N2CCCCCC2)c1 | 0 | 115 | 2 | · | 2 | 0 | · | ·
